From PubChem
Sampled rows, rich in hits. Any-hit rate of the full collection: about 2.8%.
HTRA1 inhibitor: HTRA1 serine protease inhibitors, primary screen, biochemical, fluorescence polarization, HTS. recombinant HTRA1, FP-rhodamine activity-based probe. Q92743. AID 504803, 2011. inhibition, % at 5.96 µM. 340,000 tested, 0.5% active; in the data active means inhibition above about 36%;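 further: 0% = enzyme with DMSO and 100% = wells lacking enzyme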
ABHD4 inh: ABHD4 inhibitors, primary screen, biochemical, fluorescence polarization, mouse | purified mABHD4, FP-Rh probe fluorescence polarization | inhibition, % at 8.92 µM | 370,000 tested, 0.54% active | AID 720543, 2013;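 active means inhibition exceeding the mean over every tested compound plus 3 SD, cut at about 30% in these data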;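 further: 0% = plate median of compound wells and 100% = S159A mutant with DMSO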
Target sequence (Q8VD66 whole entry, looked up): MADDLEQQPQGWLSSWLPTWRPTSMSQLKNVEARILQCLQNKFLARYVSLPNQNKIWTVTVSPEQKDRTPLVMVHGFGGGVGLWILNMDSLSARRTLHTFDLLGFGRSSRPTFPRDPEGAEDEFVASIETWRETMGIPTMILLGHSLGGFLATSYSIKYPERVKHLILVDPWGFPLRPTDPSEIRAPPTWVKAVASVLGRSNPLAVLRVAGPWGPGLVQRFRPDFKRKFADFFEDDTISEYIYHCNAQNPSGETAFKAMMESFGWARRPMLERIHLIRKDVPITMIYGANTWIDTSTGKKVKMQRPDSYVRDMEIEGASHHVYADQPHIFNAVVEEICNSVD
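Doses – 8.92 µM, single dose · Material – wild-type mouse ABHD4 protein · Replication – single well per compound (singlicate) · Measure – percent inhibition of probe binding, normalized to plate controls · Schedule – 45 min compound pre-incubation plus 60 min probe step, 25 °C · Detection – fluorescence polarization with parallel and perpendicular emission, 525/598 nm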
PAFAH1B2 inh: PAFAH1B2 enzyme inhibitors, primary screen, biochemical, fluorescence polarization, human. 340,000 tested, 1.2% active. recombinant PAFAH1B2, FP-rhodamine activity probe. Platelet-activating factor acetylhydrolase IB subunit alpha2 (Homo sapiens), P68402. inhibition, % at 3.39 µM. AID 492953, 2010;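 active means inhibition above the mean of all tested compounds plus 3 SD, cut at about 24% in these data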;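 further: 0% = enzyme with DMSO and 100% = wells lacking PAFAH1B2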
Target sequence (P68402 whole entry, looked up): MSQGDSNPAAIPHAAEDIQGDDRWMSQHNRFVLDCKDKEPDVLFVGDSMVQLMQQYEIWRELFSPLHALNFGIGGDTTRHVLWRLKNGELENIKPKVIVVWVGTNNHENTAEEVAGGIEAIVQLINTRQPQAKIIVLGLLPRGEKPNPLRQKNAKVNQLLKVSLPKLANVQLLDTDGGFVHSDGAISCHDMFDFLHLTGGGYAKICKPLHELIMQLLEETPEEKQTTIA
pPAFAH FP inh: pPAFAH enzyme inhibitors, primary screen, biochemical, fluorescence polarization, human. inhibition, % at 3.39 µM. AID 463082, 2010. Platelet-activating factor acetylhydrolase (Homo sapiens), Q13093. 330,000 tested, 1.5% active. recombinant pPAFAH, FP-rhodamine probe fluorescence polarization;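 active means inhibition above the mean inhibition across the screen plus 3 SD, cut at about 25% in these data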;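 further: inhibitors block binding of the rhodamine activity-based probe so polarization drops; 0% = enzyme with DMSO and 100% = wells lacking pPAFAH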
PAFAH1B3 FP inh: PAFAH1B3 enzyme inhibitors, primary screen, biochemical, fluorescence polarization, human; Platelet-activating factor acetylhydrolase IB subunit alpha1 (Homo sapiens), Q15102; recombinant PAFAH1B3, FP-rhodamine probe; inhibition, % at 3.39 µM; 340,000 tested, 0.28% active; AID 492972, 2010;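 active means inhibition above the screen-wide average of all tested compounds plus 3 SD, cut at about 25% in these data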;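 further: 0% = enzyme with DMSO only and 100% = wells lacking PAFAH1B3 protein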
PAFAH2 inh: PAFAH2 enzyme inhibitors, primary screen, biochemical, fluorescence polarization, human; Platelet-activating factor acetylhydrolase 2, cytoplasmic (Homo sapiens), Q99487; recombinant PAFAH2, FP-rhodamine activity probe; inhibition, % at 3.39 µM; 340,000 tested, 0.99% active; AID 492956, 2010;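 active means inhibition above the mean over all tested compounds plus 3 SD, cut at about 30% in these data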;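 further: inhibitors block probe labeling of enzyme so polarization drops; 0% = enzyme with DMSO and 100% = wells lacking PAFAH2 protein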
Starred values were filed as active, the others as inactive; . = no result shown.

SMILES	HTRA1 inhibitor	ABHD4 inh	PAFAH1B2 inh	pPAFAH FP inh	PAFAH1B3 FP inh	PAFAH2 inh
COC/C=C/C1=CC2=CC(=O)C(C)(OC(=O)c3cnc4ccccc4n3)C(=O)C2=CN1c1ccc(CO)cc1 (stereo not drawn)	.	.	.	39*	.	.
CSc1nc2ccc(NS(=O)(=O)c3ccc(CNC(C)=O)cc3)cc2s1	1	0	-3	32*	0	-2
O=C(COC(=O)c1ccc([N+](=O)[O-])s1)NCc1ccc(F)cc1	33	-1	17	26*	44*	53*
CN(C)Cc1cn(-c2cccc(-c3noc4c3C(=O)N(CC(=O)N3CCOCC3)CC4)c2)nn1	.	-1	.	.	.	.
O=C(CSc1nc2ccccc2nc1N1CCCCC1)N1CCN(S(=O)(=O)c2ccccc2)CC1	.	0	.	.	.	.
CCN1/C(=C/C=C/c2oc3ccc4ccccc4c3[n+]2CC)Oc2ccc3ccccc3c21	.	.	.	42*	.	.
O=C(CCNS(=O)(=O)c1ccccc1)OCc1nnc(-c2ccccc2)o1	1	-3	2	30*	3	2
O=C(OCC#CCSc1nnc(-c2cccc3ccccc23)o1)c1ccc(F)c(F)c1	.	-13	.	.	.	.
COc1ccc(-c2cc(-c3nnc(SCC(=O)Nc4ccc(-c5nc6ccc(C)cc6s5)cc4)n3N)[nH]n2)cc1	.	-8	.	.	.	.
C=CCN(CC#Cc1ccc(C(F)(F)F)cc1)CC=C	.	-6	.	.	.	.
Oc1ccc(Br)cc1/C=N/n1c(-c2ccccc2)n[nH]c1=S	12	2	9	-6	6	10
C/C(=N\NC(=O)c1cccc(N/N=C(\C)c2cc(O)ccc2O)c1)c1cc(O)ccc1O	28	24	9	32*	16	9
CN(C(=O)COC(=O)c1cc(NS(=O)(=O)c2cc([N+](=O)[O-])ccc2Cl)ccc1O)C1CCCCC1	-6	-7	26*	10	9	17
COc1ccc(S(=O)(=O)N2CCN(C(=S)NCCc3ccccc3)CC2)cc1	-13	-4	27*	-4	3	1
CC1(C)CC2CC(C)(CN2S(=O)(=O)c2cccc(C(=O)OCC(N)=O)c2)C1 (stereo not drawn)	-1	-3	28*	2	2	3
N#Cc1c(NC(=O)Cn2c(=O)oc3ccccc32)oc(-c2ccccc2)c1-c1ccccc1	-39	-12	40*	22	-8	15
c1ccc(CSc2nnc3c(n2)OC(c2ccco2)Nc2ccccc2-3)cc1 (stereo not drawn)	-4	.	6	26*	0	23
Cc1ccc(C(=O)O)cc1NC(=O)CSc1nnc(-c2ccccc2F)n1C1CCCCC1	2	-2	26*	3	9	6
CN1CCN(S(=O)(=O)c2cccc(C(=O)Nc3cc(C(N)=O)cc(C(N)=O)c3)c2)CC1	4	0	25*	3	3	3
Fc1ccc(N2CCN(C3=Nc4ccccc4Sc4ccccc43)CC2)cc1	.	1	.	.	.	.
Cc1nn(-c2ccccc2)c2c1C(c1cccs1)C(C#N)=C(N)O2 (stereo not drawn)	9	.	6	8	8	6
O=C(NC1CC1)C1CCN(S(=O)(=O)c2cc([N+](=O)[O-])ccc2Cl)CC1	5	20	5	32*	9	12
CC1C/C(=N/N=C2/NC(=O)CS2)CC(C)(C)C1 (stereo not drawn)	4	0	76*	4	-4	-5
CC1(OC(=O)CCc2ccccc2)C(=O)C=C2C=C(c3ccc(C#N)cc3)N(c3ccccc3)C=C2C1=O (stereo not drawn)	16	3	1	12	11	2
COc1ccc(C(CCOC(=O)Oc2ccccc2)c2cc(OC)c(OC)c(OC)c2)cc1 (stereo not drawn)	.	-4	.	.	.	.
SMILES	HTRA1 inhibitor	ABHD4 inh	PAFAH1B2 inh	pPAFAH FP inh	PAFAH1B3 FP inh	PAFAH2 inh
S=c1[nH]nc(-c2cccnc2)n1/N=C/C=C/c1ccco1	8	4	1	19	11	5
CNC(=O)c1cc(C(=O)c2ccc(Cl)cc2)c(Br)[nH]1	-2	0	37*	1	2	-1
CCOc1ccc(NS(=O)(=O)c2ccc(NC(=S)NC(=O)C(C)C)cc2)cc1	-41	-10	-2	33*	-1	-6
CCOc1ccc(S(=O)(=O)NCCC(=O)NCCc2ccc(OCC)c(OCC)c2)cc1	-1	6	0	4	1	2
CC1(C(=O)OCC(=O)Nc2ccccc2Cl)CC1(Cl)Cl (stereo not drawn)	3	4	1	6	8	1
COc1ccc(NC(=O)N(C)C[C@H]2Oc3ccc(NC(=O)Cc4ccccc4)cc3CC(=O)N([C@H](C)CO)C[C@H]2C)cc1	-1	-3	1	31*	6	-3
CC(C)(C)[C@H]1COC(=O)[C@@H](Cc2ccc(F)cc2)C/C=C\C[C@@H](CC(=O)N[C@@H](CO)Cc2ccccc2)C(=O)N1	-8	-4	34*	0	-2	0
NC(=S)N/N=C/c1ccc(-c2ccc(SC(F)F)cc2)o1	-4	13	1	27*	-2	-6
Cc1ccc(SCC(=O)Nc2cccc(C)c2)cc1	-8	-10	29*	4	11	-1
N#Cc1c(SCC(=O)Nc2cccc(F)c2)sc2c(O)cc(=O)[nH]c12	-20	-40	8	30*	18	15
O=C1c2ccccc2C(=O)c2c([N+](=O)[O-])ccc(O)c21	36	10	43*	27*	64*	40*
NC(=O)c1ccc[n+](CC(=O)OCCC23CC4CC(CC(C4)C2)C3)c1	7	0	26*	-3	0	0
Cc1ccc(-c2noc(CSc3nnc(Cc4ccccc4)n3-c3ccc(Cl)cc3)n2)cc1	-58	-17	20	25*	-4	-2
O=S(=O)(Nc1cccc(-c2ccc(N3CCCCCC3)nn2)c1)c1ccccc1F	-16	-26	9	11	3	1
C=CCn1c(COc2ccccc2)nnc1SCC(=O)c1ccc(-c2ccccc2)cc1	.	0	.	.	.	.
CCN(C)c1cc2c(c3c1ccn3C)C1CCC2C1 (stereo not drawn)	.	-2	.	.	.	.
O=C(/C=C/c1ccco1)NCCc1ccc(F)cc1	-1	1	2	3	2	7
Cc1ccc2[nH]cc(CCNS(=O)(=O)c3ccc(F)cc3)c2c1	1	-2	27*	.	6	4
COC(=O)c1cc(-c2ccccc2OC)c(=O)n2c1CCC2	.	2	.	.	.	.
CCOc1ccccc1-c1c2cc(O)c(=O)cc-2oc2cc(O)c(O)cc12	85*	.	112*	.	119*	127*
O=C(c1ccc2c(=O)n(Cc3ccccc3)c(=S)[nH]c2c1)N1CCCC1	1	-3	26*	9	6	7
CN(C)c1ccc(/C=C2\SC(N3CCCCC3)=NC2=O)cc1	-2	5	0	28*	10	2
